For data set [1] the following is noted: not told; cited from earlier work.
The format of data set [2] is in vivo, mice.
Data set [3] is classed as in vivo, mice. In short, it runs like this:
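Mice (isoflurane-anesthetized or awake) given IV tracer (>99% radiochemical purity, in 95% 20 mM sodium phosphate pH 8.0/5% EtOH); euthanized 35 min later. Brain homogenized in 0.4 N HClO4 (~1:2 w/v) by 30 s ultrasonication at 4 °C, spun 21,000 RCF, 8 °C, 7 min. Plasma and pH-neutralized supernatant passed through 10K filter, then radio-HPLC on C18 with 10 mM NH4HCO3 pH 8.0/MeCN (96:4). Samples kept on ice. Percent parent fraction reported.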
This is another data set of the same source.

The conditions of data set [4]: cited from earlier work.
The conditions of data set [5]: cited from earlier work. This is another data set of the same source.
The conditions of data set [6]: humans, 24h after oral administration of ^14C-labeled 4AP; cited from earlier work.
For data set [7], the system named is CYP2E1. The conditions noted are these: in vitro competition assay; cited from earlier work.
For data set [8], the system named is CYP2E1. The conditions noted are these: humans, DSF treatment; cited from earlier work.

Read-outs that look alike come from different tables or passages of the source.

Consider `Nc1c(O)cncc1F` [5-hydroxy-3F4AP], for which the “permeability across an artificial brain membrane” value in data set [1] is reported as “low permeability”.

As for `Nc1ccncc1[18F]` [[^18F]3F4AP, 3-[^18F]fluoro-4-aminopyridine], the “SUV35 min-br (awk mice)” value in data set [2] (brain, 35 min post-injection, IV, awake mice, n = 20, mean ± SEM) came to 0.28 ± 0.04. Also, the “WB and brain SUV values, awake vs anesthetized mice” value in data set [2] (euthanized at 60 sec (1 min) post-tracer injection, Fig. S1) was “no significant differences”. Also, the “SUV35 min-WB (awk mice)” value in data set [2] (whole blood, 35 min post-injection, IV, awake mice, mean ± SEM) is on record as 0.51 ± 0.05. The “SUV35 min-WB (iso mice)” value in data set [2] (whole blood, 35 min post-injection, IV, isoflurane-anesthetized mice, mean ± SEM) is recorded as 0.66 ± 0.08. In addition, the “percent parent fraction in brain (%PFawk-br)” value in data set [3] (brain, awake mice, 35 min post-tracer, n = 8, mean ± SEM) was found to be 80.3 ± 2.7%. The “proportion of radiometabolites in the brain, anesthetized mice” value in data set [3] (brain, isoflurane-anesthetized mice, 35 min) worked out at 1.6%. Also, the “percent parent fraction in brain (%PFiso-br)” value in data set [3] (brain, isoflurane-anesthetized mice, 35 min post-tracer, n = 5, mean ± SEM) is reported as 98.4 ± 0.2%. For the same compound, in data set [3] (plasma, awake mice, 35 min), the “concentration of metabolites in plasma, awake mice” value is given as 82.3%. In addition, the “percent parent fraction in plasma (%PFawk-pl)” value in data set [3] (plasma, awake mice, 35 min post-tracer, n = 11, mean ± SEM) stood at 17.7 ± 1.7%. For the same compound, the “concentration of metabolites in plasma, anesthetized mice” value in data set [3] (plasma, isoflurane-anesthetized mice, 35 min) is reported as 25.2%. Further, the “percent parent fraction in plasma (%PFiso-pl)” value in data set [3] (plasma, isoflurane-anesthetized mice, 35 min post-tracer, n = 10, mean ± SEM) turned out to be 74.8 ± 1.6%. Also, the “brain uptake SUV at 4 min” value in data set [4] (NHPs, brain, 4 min) is on record as > 3. Moreover, the “parent fraction (metabolic stability)” value in data set [4] (NHPs, up to 2h post-injection) is listed as > 90%. Further, the “brain SUV 90 min post-injection” value is ~ 1.50 in data set [4] (anesthetized NHPs, brain TAC, Fig. 3A) and 0.54 in data set [5] (awake humans, brain TAC, Fig. 3A). For the same compound, in data set [4] (anesthetized NHPs, whole blood, 90 min), the “SUV90 min-WB (NHP)” value is 0.946. The “SUV90 min-WB (human)” value in data set [5] (awake humans, whole blood, 90 min) is 0.87. For the same compound, the “parent remaining in blood” value in data set [5] (humans, 1h post-injection) is listed as “less than 50%”.

Turning to `Nc1ccncc1` [4AP, 4-aminopyridine], the “radioactive species recovered in urine corresponding to the unchanged drug” value in data set [6] was ~ 90%.

On to `Nc1cc[n+]([O-])cc1F` [3F4AP N-oxide], for which the “permeability across an artificial brain membrane” value in data set [1] is “low permeability”.

In the case of `Nc1ccncc1F` [3F4AP, 3-fluoro-4-aminopyrdine], the “affinity of CYP2E1 relative to the affinity for 4AP” value in data set [7] was 50 times.

`CCN(CC)C(=S)SSC(=S)N(CC)CC` [DSF, disulfiram]: the “prevention of clinical isoflurane metabolism” value in data set [8] is on record as 80–90%.
